Consider five molecules from ChEMBL document CHEMBL2069269, “Anti-inflammatory Effect of a Cell-Penetrating Peptide Targeting the Nrf2/Keap1 Interaction” (2012).

Calls of active or inactive are those of the source. The rule behind the calls is not given here. Where a SMILES comes first, the peptide text is derived from it.

The target in test [1] is Kelch-like ECH-associated protein 1 (Homo sapiens) (UniProt Q14145). The experiment in a line: Inhibition of Keap1 interaction with Nrf2 in human THP1 cells assessed as increase in HO-1 mRNA expression at 100 uM from 2 to 8 hrs by qRT-PCR analysis. Type of test: cell-based. The settings on record: THP-1. The gist of the method: (§1)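 Human THP-1 monocytes were incubated with peptide over a time course. HO-1 mRNA was measured by qRT-PCR and normalised to GAPDH mRNA. Data are means ± SEM, n = 3. A dose series of 7.5, 18.75, 37.5 and 75 μM was also tested by the same read-out.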

For test [2] the target is unchanged. The experiment in a line: Inhibition of Keap1 interaction with Nrf2 in human THP1 cells assessed as increase in HO-1 mRNA expression at 100 uM from 3 to 6 hrs by qRT-PCR analysis. Type of test: cell-based. The conditions noted are these: THP-1. Put shortly:
as §1
In general terms: Quantitative PCR measures a nucleic acid by following its amplification.

For test [3] the target is unchanged. Put plainly: Inhibition of Keap1 interaction with Nrf2 in human THP1 cells assessed as increase in Nrf2 protein expression at 100 uM after 3 hrs by Western blot analysis. Type of test: cell-based. The conditions noted are these: THP-1. Put shortly: (§2)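 THP-1 cells were incubated with peptide over a time course, alongside a peptide scrambled in the Keap1-binding 14mer region. Nrf2 protein was detected in cell lysates by Western blot.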
(Immunoblotting shows a protein as a band on a membrane.)

For test [4], the system named is THP-1. The experiment in a line: Upregulation of Nrf2 mRNA expression in human THP1 cells at 100 uM by qRT-PCR analysis. It is filed as functional, cell-based.
Test [5] has as its target Kelch-like ECH-associated protein 1 (Homo sapiens) (UniProt Q14145). The experiment in a line: Inhibition of Keap1 interaction with Nrf2 in human THP1 cells assessed as increase in HO-1 mRNA expression at 75 uM at 6 hrs by qRT-PCR analysis relative to control. The conditions noted are these: THP-1. It is filed as cell-based. Put shortly:
as §1

For test [6] the target is unchanged. Put plainly: Inhibition of Keap1 interaction with Nrf2 in human THP1 cells assessed as increase in HO-1 protein expression at 100 uM at 12 hrs by Western blot analysis. It is filed as cell-based. The conditions noted are these: THP-1. The gist of the method: (§3)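 THP-1 monocytes were treated with peptide or the scrambled-sequence control peptide over a time course. HO-1 protein was assessed by Western blot. The blot shown is representative of n = 3 experiments.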

Test [7] has the same target. Put plainly: Inhibition of Keap1 interaction with Nrf2 in human THP1 cells assessed as increase in HO-1 protein expression by Western blot analysis. It is filed as cell-based. The conditions noted are these: THP-1. Put shortly: as §3
Test [8] shares this target. The experiment in a line: Inhibition of Keap1 interaction with Nrf2 in human THP1 cells assessed as increase in HO-1 protein expression at 37.5 uM by Western blot analysis. It is filed as cell-based. The settings on record: THP-1.
Test [9] deals with THP-1. The experiment in a line: Antiinflammatory activity in human THP1 cells assessed as inhibition of LPS-induced TNFalpha mRNA expression at 100 uM incubated for 4 hrs prior to LPS-stimulation measured after 3 hrs by qRT-PCR analysis.
The target of test [10] is Kelch-like ECH-associated protein 1 (Homo sapiens) (UniProt Q14145). Put plainly: Inhibition of Keap1 interaction with Nrf2 in human THP1 cells assessed as increase in Nrf2 protein expression at 100 uM from 1 to 6 hrs by Western blot analysis. It is filed as cell-based. The settings on record: THP-1. The gist of the method: as §2
Test [11] shares this target. Put plainly: Inhibition of Keap1 interaction with Nrf2 in human THP1 cells assessed as increase in HO-1 protein expression at 100 uM at 9 to 16 hrs by Western blot analysis. The conditions noted are these: THP-1. It is filed as cell-based. The gist of the method:
as §3

Kelch-like ECH-associated protein 1 (Homo sapiens), sequence (Q14145 whole entry): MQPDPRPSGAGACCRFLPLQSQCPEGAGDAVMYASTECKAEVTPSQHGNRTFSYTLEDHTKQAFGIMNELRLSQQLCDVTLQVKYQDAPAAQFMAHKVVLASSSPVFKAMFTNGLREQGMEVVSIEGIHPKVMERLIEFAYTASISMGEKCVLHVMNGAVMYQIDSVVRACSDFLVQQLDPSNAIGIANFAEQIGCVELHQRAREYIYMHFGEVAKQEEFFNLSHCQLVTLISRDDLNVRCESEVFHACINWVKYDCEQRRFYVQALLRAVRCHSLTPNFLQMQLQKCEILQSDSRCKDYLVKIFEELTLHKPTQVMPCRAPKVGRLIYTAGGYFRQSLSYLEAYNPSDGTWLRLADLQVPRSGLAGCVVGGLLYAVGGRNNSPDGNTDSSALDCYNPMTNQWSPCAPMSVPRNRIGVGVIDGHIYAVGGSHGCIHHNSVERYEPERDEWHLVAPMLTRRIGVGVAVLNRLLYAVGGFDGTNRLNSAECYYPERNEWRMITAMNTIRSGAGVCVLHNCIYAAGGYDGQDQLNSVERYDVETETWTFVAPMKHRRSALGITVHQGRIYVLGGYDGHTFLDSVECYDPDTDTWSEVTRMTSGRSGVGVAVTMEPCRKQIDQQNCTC

Consider `CC[C@H](C)[C@H](NC(=O)[C@@H]1CCCN1C(=O)[C@H](CC(C)C)NC(=O)[C@H](Cc1ccccc1)NC(=O)[C@H](CCC(=O)O)NC(=O)CNC(=O)[C@@H](NC(=O)[C@H](CCC(=O)O)NC(=O)[C@H](CCC(=O)O)NC(=O)[C@H](CC(=O)O)NC(=O)[C@H](CC(C)C)NC(=O)[C@H](CCC(N)=O)NC(=O)[C@@H](N)CC(C)C)[C@@H](C)O)C(=O)N[C@@H](CCC(N)=O)C(=O)O`, for which the inhibition – broadly, how much of the control response was suppressed – in test [1] is “inactive”.

For `CC(C)C[C@H](NC(=O)[C@H](CCCNC(=N)N)NC(=O)[C@H](CCCNC(=N)N)NC(=O)[C@H](CCCNC(=N)N)NC(=O)[C@H](CCC(N)=O)NC(=O)[C@H](CCCNC(=N)N)NC(=O)[C@H](CCCNC(=N)N)NC(=O)[C@H](CCCCN)NC(=O)[C@H](CCCCN)NC(=O)[C@H](CCCNC(=N)N)NC(=O)CNC(=O)[C@@H](N)Cc1ccc(O)cc1)C(=O)N[C@@H](CC(=O)O)C(=O)N[C@@H](CCC(=O)O)C(=O)N[C@@H](CCC(=O)O)C(=O)N[C@H](C(=O)NCC(=O)N[C@@H](CCC(=O)O)C(=O)N[C@@H](Cc1ccccc1)C(=O)N[C@@H](CC(C)C)C(=O)N1CCC[C@H]1C(=O)O)[C@@H](C)O`, the inhibition entry in [2] was “Active”.

With `CC(C)C[C@H](NC(=O)[C@H](Cc1ccccc1)NC(=O)[C@H](CCC(=O)O)NC(=O)CNC(=O)[C@@H](NC(=O)[C@H](CCC(=O)O)NC(=O)[C@H](CCC(=O)O)NC(=O)[C@H](CC(=O)O)NC(=O)[C@H](CC(C)C)NC(=O)[C@H](CCC(N)=O)NC(=O)[C@H](CC(C)C)NC(=O)[C@H](CCC(N)=O)NC(=O)[C@H](C)NC(=O)[C@H](Cc1ccccc1)NC(=O)[C@H](Cc1ccccc1)NC(=O)[C@H](C)NC(=O)[C@H](CCCNC(=N)N)NC(=O)[C@H](CCCNC(=N)N)NC(=O)[C@H](CCCNC(=N)N)NC(=O)[C@H](CCC(N)=O)NC(=O)[C@H](CCCNC(=N)N)NC(=O)[C@H](CCCNC(=N)N)NC(=O)[C@H](CCCCN)NC(=O)[C@H](CCCCN)NC(=O)[C@H](CCCNC(=N)N)NC(=O)CNC(=O)[C@@H](N)Cc1ccc(O)cc1)[C@@H](C)O)C(=O)O` (H-YGRKKRRQRRRAFFAQLQLDEETGEFL-OH), the inhibition result in [2] was “inactive”.

Turning to `CC[C@H](C)[C@H](NC(=O)[C@@H]1CCCN1C(=O)[C@H](CC(C)C)NC(=O)[C@H](Cc1ccccc1)NC(=O)[C@H](CCC(=O)O)NC(=O)CNC(=O)[C@@H](NC(=O)[C@H](CCC(=O)O)NC(=O)[C@H](CCC(=O)O)NC(=O)[C@H](CC(=O)O)NC(=O)[C@H](CC(C)C)NC(=O)[C@H](CCC(N)=O)NC(=O)[C@H](CC(C)C)NC(=O)[C@H](CCCNC(=N)N)NC(=O)[C@H](CCCNC(=N)N)NC(=O)[C@H](CCCNC(=N)N)NC(=O)[C@H](CCC(N)=O)NC(=O)[C@H](CCCNC(=N)N)NC(=O)[C@H](CCCNC(=N)N)NC(=O)[C@H](CCCCN)NC(=O)[C@H](CCCCN)NC(=O)[C@H](CCCNC(=N)N)NC(=O)CNC(=O)[C@@H](N)Cc1ccc(O)cc1)[C@@H](C)O)C(=O)N[C@@H](CCC(N)=O)C(=O)O`, in test [2], the inhibition result was “inactive”. Also, the inhibition entry in [3], in test [6] and in test [8] was “Active” each time. Further, the outcome in test [4] was inactive. The fold change (FC) in test [5] was 24. Moreover, the inhibition result in [7] is “Dose-dependent effect”. In addition, the inhibition at 100 µM in [9] was determined as 61%.

Regarding `CC[C@H](C)[C@H](NC(=O)[C@H](CC(=O)O)NC(=O)[C@@H](NC(=O)CNC(=O)[C@H](Cc1ccccc1)NC(=O)[C@H](CCC(=O)O)NC(=O)[C@H](CCCNC(=N)N)NC(=O)[C@H](CCCNC(=N)N)NC(=O)[C@H](CCCNC(=N)N)NC(=O)[C@H](CCC(N)=O)NC(=O)[C@H](CCCNC(=N)N)NC(=O)[C@H](CCCNC(=N)N)NC(=O)[C@H](CCCCN)NC(=O)[C@H](CCCCN)NC(=O)[C@H](CCCNC(=N)N)NC(=O)CNC(=O)[C@@H](N)Cc1ccc(O)cc1)[C@@H](C)O)C(=O)N[C@@H](CCC(N)=O)C(=O)N[C@@H](CC(C)C)C(=O)N[C@H](C(=O)N[C@@H](CCC(=O)O)C(=O)N1CCC[C@H]1C(=O)N[C@@H](CCC(N)=O)C(=O)N[C@@H](CC(C)C)C(=O)N[C@@H](CCC(=O)O)C(=O)O)[C@@H](C)CC` (H-YGRKKRRQRRREFGTDIQLIEPQLE-OH), the inhibition result in test [10], in [1] and in test [11] was “inactive” each time.
